Results from ChEMBL document CHEMBL1671756, “In vitro and in vivo antifungal susceptibilities of the Mucoralean fungus Cunninghamella” (2010).
≈ marks a conversion by molar mass, not a printed value. Calls of active or inactive are those of the source. The rule behind the calls is not given here.

Tests used:
[1] = tested on: Cunninghamella bertholletiae; test: Antifungal activity against Cunninghamella bertholletiae UTHSC 05-2275 infected in neutropenic OF1 mouse assessed as increase in mouse survival rate at 80 mg/kg, po qd administered 1 day after infection for 7 days relative to untreated control; format: functional, organism-based; parameters: dose 80 mg/kg
In short: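 Male OF1 mice, about 30 g, made neutropenic with cyclophosphamide 200 mg/kg i.p. plus 5-fluorouracil 150 mg/kg i.v. 1 day before challenge. Infected i.v. via the lateral tail vein with 1 × 10⁴ CFU of hemacytometer-counted sporangiospores in 0.2 ml saline. Ceftazidime 5 mg/day s.c. on days 1–7. Oral treatment started 24 h after challenge; 10 mice per group; checked daily for 20 days; Kaplan-Meier mean survival time, log-rank test.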

[2] = Antifungal activity against Cunninghamella echinulata FMR 10973 after 24 hrs by broth microdilution method; format: functional
In short: (§1)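 CLSI broth microdilution for filamentous fungi. Isolates were stored at −80°C and subcultured on potato dextrose agar at 35°C. MICs were read after 24 h. […] The QC strain was Paecilomyces variotii ATCC 36257.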

[3] = tested on: Cunninghamella bertholletiae; test: Antifungal activity against Cunninghamella bertholletiae UTHSC 05-2275 after 24 hrs by broth microdilution method; format: functional; settings: UTHSC 05-2275, 24 h; in short: as §1
[4] = tested on: Cunninghamella bertholletiae; test: Antifungal activity against Cunninghamella bertholletiae UTHSC 04-2581 infected in neutropenic OF1 mouse assessed as decreased fungal load in lung at 60 mg/kg, po qd administered 1 day post infection measured after 4 to 5 days relative to untreated control; format: functional, organism-based; parameters: dose 60 mg/kg
In short: (§2)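 Neutropenic male OF1 mice (cyclophosphamide 200 mg/kg i.p. plus 5-fluorouracil 150 mg/kg i.v., day −1) were given 1 × 10⁴ CFU sporangiospores i.v. in 0.2 ml saline. Treatment from 24 h: 0.8 mg/kg i.v. or oral doses once daily; 10 mice per group. Killed at day 5 (day 4 if moribund). About half of brain, lungs and kidneys homogenized in saline; 10-fold dilutions plated on PDA for 24 h at 35°C; log₁₀ CFU/g tissue.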

[5] = tested on: Cunninghamella bertholletiae; test: Antifungal activity against Cunninghamella bertholletiae UTHSC 03-2241 after 24 hrs by broth microdilution method; format: functional; settings: UTHSC 03-2241, 24 h; in short: as §1
[6] = Antifungal activity against Cunninghamella echinulata UTHSC 03-3725 after 24 hrs by broth microdilution method; format: functional; in short: as §1
[7] = tested on: Cunninghamella bertholletiae; test: Antifungal activity against Cunninghamella bertholletiae UTHSC 06-1945 infected in neutropenic OF1 mouse assessed as decreased fungal load in lung at 60 mg/kg, po qd administered 1 day post infection measured after 4 to 5 days relative to untreated control; format: functional, organism-based; parameters: dose 60 mg/kg; in short: as §2
[8] = Antifungal activity against Cunninghamella echinulata UTHSC 01-2298 after 24 hrs by broth microdilution method; format: functional; in short: as §1
[9] = Antifungal activity against Cunninghamella echinulata FMR 10974 after 24 hrs by broth microdilution method; format: functional; in short: as §1
[10] = tested on: Cunninghamella bertholletiae; test: Antifungal activity against Cunninghamella bertholletiae UTHSC 06-1945 after 24 hrs by broth microdilution method; format: functional; settings: UTHSC 06-1945, 24 h; in short: as §1
[11] = tested on: Cunninghamella bertholletiae; test: Antifungal activity against Cunninghamella bertholletiae FMR-9598 infected in neutropenic OF1 mouse assessed as decreased fungal load in lung at 60 mg/kg, po qd administered 1 day post infection measured after 4 to 5 days relative to untreated control; format: functional, organism-based; parameters: dose 60 mg/kg; in short: as §2
[12] = tested on: Cunninghamella bertholletiae; test: Antifungal activity against Cunninghamella bertholletiae UTHSC 05-2275 infected in neutropenic OF1 mouse assessed as decreased fungal load in lung at 80 mg/kg, po qd administered 1 day post infection measured after 4 to 5 days relative to untreated control; format: functional, organism-based; parameters: dose 80 mg/kg; in short: as §2
[13] = tested on: Cunninghamella bertholletiae; test: Antifungal activity against Cunninghamella bertholletiae UTHSC 05-2275 infected in neutropenic OF1 mouse assessed as decreased fungal load in kidney at 60 mg/kg, po qd administered 1 day post infection measured after 4 to 5 days relative to untreated control; format: functional, organism-based; parameters: dose 60 mg/kg; in short: as §2
[14] = tested on: Cunninghamella bertholletiae; test: Antifungal activity against Cunninghamella bertholletiae UTHSC 04-2581 infected in neutropenic OF1 mouse assessed as decreased fungal load in kidney at 60 mg/kg, po qd administered 1 day post infection measured after 4 to 5 days relative to untreated control; format: functional, organism-based; parameters: dose 60 mg/kg; in short: as §2
[15] = tested on: Cunninghamella bertholletiae; test: Antifungal activity against Cunninghamella bertholletiae FMR-9598 after 24 hrs by broth microdilution method; format: functional; settings: FMR-9598, 24 h; in short: as §1
[16] = tested on: Cunninghamella bertholletiae; test: Antifungal activity against Cunninghamella bertholletiae UTHSC 05-2275 infected in neutropenic OF1 mouse assessed as decreased fungal load in lung at 60 mg/kg, po qd administered 1 day post infection measured after 4 to 5 days relative to untreated control; format: functional, organism-based; parameters: dose 60 mg/kg; in short: as §2
[17] = tested on: Cunninghamella bertholletiae; test: Antifungal activity against Cunninghamella bertholletiae UTHSC 04-2581 after 24 hrs by broth microdilution method; format: functional; settings: UTHSC 04-2581, 24 h; in short: as §1
[18] = tested on: Cunninghamella bertholletiae; test: Antifungal activity against Cunninghamella bertholletiae FMR-9598 infected in neutropenic OF1 mouse assessed as decreased fungal load in kidney at 60 mg/kg, po qd administered 1 day post infection measured after 4 to 5 days relative to untreated control; format: functional, organism-based; parameters: dose 60 mg/kg; in short: as §2
[19] = tested on: Cunninghamella bertholletiae; test: Antifungal activity against Cunninghamella bertholletiae UTHSC 05-2275 infected in neutropenic OF1 mouse assessed as decreased fungal load in kidney at 80 mg/kg, po qd administered 1 day post infection measured after 4 to 5 days relative to untreated control; format: functional, organism-based; parameters: dose 80 mg/kg; in short: as §2
[20] = tested on: Cunninghamella bertholletiae; test: Antifungal activity against Cunninghamella bertholletiae UTHSC 03-2241 infected in neutropenic OF1 mouse assessed as decreased fungal load in lung at 0.8 mg/kg, iv qd administered 1 day post infection measured after 4 to 5 days relative to untreated control; format: functional, organism-based; parameters: dose 0.8 mg/kg; in short: as §2
[21] = tested on: Cunninghamella bertholletiae; test: Antifungal activity against Cunninghamella bertholletiae FMR-9598 infected in neutropenic OF1 mouse assessed as decreased fungal load in kidney at 0.8 mg/kg, iv qd administered 1 day post infection measured after 4 to 5 days relative to untreated control; format: functional, organism-based; parameters: dose 0.8 mg/kg; in short: as §2
[22] = tested on: Cunninghamella bertholletiae; test: Antifungal activity against Cunninghamella bertholletiae UTHSC 06-1945 infected in neutropenic OF1 mouse assessed as decreased fungal load in kidney at 60 mg/kg, po qd administered 1 day post infection measured after 4 to 5 days relative to untreated control; format: functional, organism-based; parameters: dose 60 mg/kg; in short: as §2
[23] = tested on: Cunninghamella bertholletiae; test: Antifungal activity against Cunninghamella bertholletiae UTHSC 03-2241 infected in neutropenic OF1 mouse assessed as decreased fungal load in lung at 60 mg/kg, po qd administered 1 day post infection measured after 4 to 5 days relative to untreated control; format: functional, organism-based; parameters: dose 60 mg/kg; in short: as §2
[24] = tested on: Cunninghamella bertholletiae; test: Antifungal activity against Cunninghamella bertholletiae UTHSC 03-2241 infected in neutropenic OF1 mouse assessed as decreased fungal load in kidney at 60 mg/kg, po qd administered 1 day post infection measured after 4 to 5 days relative to untreated control; format: functional, organism-based; parameters: dose 60 mg/kg; in short: as §2
[25] = tested on: Cunninghamella bertholletiae; test: Antifungal activity against Cunninghamella bertholletiae UTHSC 05-2275 infected in neutropenic OF1 mouse assessed as decreased fungal load in lung at 0.8 mg/kg, iv qd administered 1 day post infection measured after 4 to 5 days relative to untreated control; format: functional, organism-based; parameters: dose 0.8 mg/kg
In short: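 Neutropenic male OF1 mice (cyclophosphamide 200 mg/kg i.p. + 5-fluorouracil 150 mg/kg i.v., day −1) were infected i.v. with 1 × 10⁴ CFU. Ten mice per group were treated from day 1 and killed by CO₂ on day 5, or on day 4 if moribund. Half of each brain, lung and kidney was homogenized in 1 ml saline. Ten-fold dilutions were plated on PDA for 24 h at 35°C and counted as log₁₀ CFU/g.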

SMILES	Activity [1]	MIC [2] [µg/mL]	MIC [3] [µg/mL]	Activity [4]	MIC [5] [µg/mL]	MIC [6] [µg/mL]	Activity [7]	MIC [8] [µg/mL]	MIC [9] [µg/mL]	MIC [10] [µg/mL]	Activity [11]	Activity [12]	Activity [13]	Activity [14]	MIC [15] [µg/mL]	Activity [16]	MIC [17] [µg/mL]	Activity [18]	Activity [19]	Activity [20]	also measured
CC[C@@H]([C@H](C)O)n1ncn(-c2ccc(N3CCN(c4ccc(OC[C@@H]5CO[C@@](Cn6cncn6)(c6ccc(F)cc6F)C5)cc4)CC3)cc2)c1=O [POSACONAZOLE]	Active	> 16	0.5 (≈ 0.713 µM)	Active	0.5 (≈ 0.713 µM)	1 (≈ 1.43 µM)	Active	16 (≈ 22.8 µM)	> 16	0.5 (≈ 0.713 µM)	Active	Active	Active	Active	0.5 (≈ 0.713 µM)	Active	0.5 (≈ 0.713 µM)	Active	Active	Active	Activity [21]: Active; Activity [22]: Active; Activity [23]: Active; Activity [24]: Active
C[C@@H]1[C@H](O)[C@@H](C)/C=C/C=C/C=C/C=C/C=C/C=C/C=C/[C@H](O[C@@H]2O[C@H](C)[C@@H](O)[C@H](N)[C@@H]2O)C[C@@H]2O[C@](O)(C[C@@H](O)C[C@@H](O)[C@H](O)CC[C@@H](O)C[C@@H](O)CC(=O)O[C@H]1C)C[C@H](O)[C@H]2C(=O)O [AMPHOTERICIN B]	Active	4 (≈ 4.33 µM)	2 (≈ 2.16 µM)	Active	4 (≈ 4.33 µM)	8 (≈ 8.66 µM)	Active	16 (≈ 17.3 µM)	8 (≈ 8.66 µM)	4 (≈ 4.33 µM)	Active	Active	Active	Active	2 (≈ 2.16 µM)	Active	4 (≈ 4.33 µM)	Active	Active	Active	Activity [25]: Active; Activity [21]: Active; Activity [22]: Active; Activity [23]: Active; Activity [24]: Active
